Consider 24 compounds from ChEMBL document CHEMBL1121819, “Potential anticonvulsants. 1. 5-Benzylhydantoins” (J Med Chem, 1981).

Activity calls are given as the source filed them.

Data set [1] has as its system Rattus norvegicus. Description: (§1) Anticonvulsant activity was measured by the ability to prevent intraperitoneally. Format: functional. The method, boiled down:
(§2)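 Pentylenetetrazole (90 mg/kg ip) given after ip pretreatment with test agent as suspension in 0.5% methylcellulose; controls received diluent. Animals observed 15 min; protection = absence of clonic seizures. ED50 in mg/kg.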

The subject of data set [2] is Rattus norvegicus. In words: Anticonvulsant activity measured to prevent maximal electroshock seizure in rats when administered intraperitoneally. It counts as functional. The settings on record: ip. Put shortly:
(§3)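 Male Sprague–Dawley rats (160–300 g) given compound ip as suspension in 0.5% methylcellulose (10 mL/kg), 30 min before electroshock; 150 mA via corneal electrodes for 0.2 s. Protection = abolition of hind-limb tonic extensor component. ED50 in mg/kg.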
A general note: In the maximal electroshock model the usual endpoint is tonic extension of the hind limbs.

Data set [3] is described as follows: Acute toxicity measured in mice when administered intraperitoneally. Format: organism-based. The settings on record: mus sp., in vivo, ip.
Data set [4] concerns Rattus norvegicus. Description: Acute toxicity of was measured in rat by po administration when administered intraperitoneally. It counts as organism-based. The settings on record: in vivo.
In data set [5] the test system is Mus musculus. Description: Neurological deficit (Loss of coordination) was measured in the mice using rotarod test when administered intraperitoneally. Format: functional. The settings on record: ip. The method, boiled down:
(§4)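 Mice dosed ip, then placed on rotarod turning at 11 rpm; failure to stay on for at least 1 min scored as loss of coordination. ED50 in mg/kg.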
For orientation: In the rotarod test animals must keep their balance on a rotating rod.

In data set [6] the test system is Rattus norvegicus. Description: Anticonvulsant activity was measured by the ability to prevent maximal electroshock seizure in rat when administered intraperitoneally. It counts as functional. The settings on record: ip. The method, boiled down:
as §3

Data set [7] relates to Mus musculus. In words: Anticonvulsant activity was measured by the ability to prevent maximal electroshock seizure in mice when administered intraperitoneally. It counts as functional. The settings on record: ip. The method, boiled down:
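Male ICR (Blue Spruce) mice, 19–22 g, dosed ip as suspension in 0.5% methylcellulose (10 mL/kg) 30 min prior to corneal electroshock, 50 mA for 0.2 s. Mice scored protected if hind-limb extensor phase was blocked; ED50 in mg/kg.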

Data set [8] is described as follows: (§5) Acute toxicity of was measured in rat by ip administration when administered intraperitoneally. The settings on record: in vivo. Format: organism-based.
Data set [9] can be described thus: as §5. It counts as organism-based. The settings on record: in vivo. This is another data set of the same source.
The species named for data set [10] is Rattus norvegicus. In words: Peak time of anticonvulsant activity against MES was determined. Format: functional. The method, boiled down:
(§6)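 Separate groups of rats dosed ip at approximate ED84 and challenged by maximal electroshock (150 mA, 0.2 s, corneal electrodes) at 0.5, 1, 2, 3 or >6 h after dosing; protection = hind-limb extensor blocked. Time of peak activity/duration in h.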

Data set [11] is filed under the species Rattus norvegicus. In words: Peak time of anticonvulsant activity against MES was determined; 4-6. It counts as functional. The method, boiled down: as §6
Data set [12] is described as follows: Acute toxicity of was measured in rat by po administration of the compound. It counts as organism-based. The settings on record: in vivo.
A short description of data set [13]: Acute toxicity of was measured in rat by ip administration of the compound. It counts as organism-based. The settings on record: in vivo.
Data set [14] has as its system Mus musculus. Description: Tolerance was tested in maximal electroshock seizures test in mice when administered intraperitoneally; Yes. It counts as functional, organism-based.
The test system of data set [15] is Mus musculus. In words: Loss of righting reflex was measured in the mice when administered intraperitoneally. Format: functional. The settings on record: ip.
In data set [16] the test system is Mus musculus. In words: Anticonvulsant activity was measured by the ability to prevent matrazol induced threshold clonic seizures in mice when administered intraperitoneally. It counts as functional. The settings on record: ip. Put shortly:
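Mice were pretreated intraperitoneally 30 min before pentylenetetrazole (90 mg/kg ip). Compounds were given as a 0.5% methylcellulose suspension at 10 mL/kg; controls received diluent. Animals were watched for 15 min and counted protected if clonic seizures were prevented. The ED50 is the dose protecting half the animals.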

The subject of data set [17] is Mus musculus. Description: Neurological deficit was measured in the mice using rotarod test when administered intraperitoneally. Format: functional. The settings on record: ip. The method, boiled down: as §4
For data set [18], the system named is Rattus norvegicus. Description: Anticonvulsant activity was measured by the ability to prevent intraperitoneally; Inactive. Format: functional, organism-based. The method, boiled down:
as §2

Data set [19] concerns Mus musculus. Described as §1. The settings on record: ip. It counts as functional. Put shortly:
as §2

Data set [20] relates to Rattus norvegicus. In words: Peak time of anticonvulsant activity against MES was determined ip. Format: functional. The method, boiled down:
as §6

What is called ED50 is the dose that gives a 50% effect, or the effect in half of the subjects. By LD50 is commonly meant the dose at which mortality reaches 50%. Higher therefore signals a less toxic substance. For the compound `O=C1NC(=O)/C(=C\c2cccc(C(F)(F)F)c2)N1`, the ED50 with Rattus norvegicus [1] (ip) is more than 200 mg/kg; in the data set on Rattus norvegicus [2], approximately 50 mg/kg. Moreover, in data set [3], the LD50 stood at 350 mg/kg.
In the case of `O=C1NC(Cc2cccc(C(F)(F)F)c2)C(=O)N1CCO` (centres undefined), the figures for the ED50 in the data set on Rattus norvegicus [1] (ip) and in the data set with Rattus norvegicus [2] were 100 mg/kg and 45 mg/kg, respectively.
In the case of `COc1ccc(OC)c(/C=C2/NC(=O)NC2=O)c1`, the ED50 in the data set on Rattus norvegicus [1] (ip) was more than 200 mg/kg; in the data set on Rattus norvegicus [2] it was more than 50 mg/kg. The compound further registered an LD50 in data set [3] of more than 500 mg/kg.
In the case of `O=C1NC(Cc2cccc(C(F)(F)F)c2)C(=O)N1CCBr` (centres undefined), in the data set on Rattus norvegicus [2], the ED50 is more than 50 mg/kg.
For the compound `O=C1NC(=O)C(Cc2cccc(Cl)c2)N1` (centres undefined), the ED50 is approximately 150 mg/kg with Rattus norvegicus [1] (ip) and more than 50 mg/kg in the data set on Rattus norvegicus [2].
`CC1(Cc2cccc(C(F)(F)F)c2)NC(=O)NC1=O` (centres undefined): the ED50 in the data set with Rattus norvegicus [2] is more than 50 mg/kg.
On to `COc1ccc(/C=C2/NC(=O)NC2=O)cc1OC`, for which the values for the ED50 with Rattus norvegicus [1] (ip) and in the data set with Rattus norvegicus [2] were more than 50 mg/kg and more than 200 mg/kg, respectively. Moreover, the LD50 in data set [3] was more than 500 mg/kg.
In the data set with Rattus norvegicus [2], `COc1ccc(CC2(C)NC(=O)NC2=O)c(OC)c1` (centres undefined) displayed an ED50 of more than 50 mg/kg. The compound also showed an LD50 in [3] of more than 600 mg/kg.
Regarding `COc1ccc(CC2NC(=O)NC2=O)cc1OC` (centres undefined), the ED50 in the data set with Rattus norvegicus [1] (ip) is more than 200 mg/kg; in the data set with Rattus norvegicus [2] it was more than 50 mg/kg.
`O=C1NC(=O)/C(=C\c2cccc(Cl)c2)N1`: the ED50 in the data set on Rattus norvegicus [1] (ip) was more than 200 mg/kg; in the data set on Rattus norvegicus [2] it was approximately 50 mg/kg.
For the compound `CCCC(CCC)C(=O)O` [VALPROIC ACID], the figures for the LD50 (in the data set with Rattus norvegicus [4]; in [8]; in data set [9]) were 1530 mg/kg, 1040 mg/kg and 838 mg/kg, respectively. For the same compound, the ED50 in the data set with Rattus norvegicus [1] (ip) was more than 500 mg/kg; in the data set on Mus musculus [5], 415 mg/kg; in the data set with Rattus norvegicus [6], 94.8 mg/kg; with Mus musculus [7], 260 mg/kg. This compound returned a Duration of action in the data set listed under Rattus norvegicus [10] of approximately 5 h.
Turning to `N#CCCN1C(=O)NC(Cc2cccc(C(F)(F)F)c2)C1=O` (centres undefined), the ED50 in the data set on Rattus norvegicus [2] is more than 50 mg/kg.
`COc1ccc(OC)c(CC2NC(=O)NC2=O)c1` (centres undefined): the ED50 in the data set on Rattus norvegicus [2] is more than 50 mg/kg.
As for `CN1C(=O)NC(Cc2cccc(Br)c2)C1=O` (centres undefined), the ED50 is approximately 100 mg/kg in the data set on Rattus norvegicus [1] (ip) and 30 mg/kg in the data set on Rattus norvegicus [2]. This compound also gave a 50% lethal dose (LD50) in data set [3] of 500 mg/kg.
Regarding `O=C1NC(=O)C(Cc2cccc(Br)c2)N1` (centres undefined), the ED50 in the data set with Rattus norvegicus [1] (ip) is more than 200 mg/kg; in the data set on Rattus norvegicus [2], more than 50 mg/kg.
Consider `COc1ccc(OC)c(CC2(C)NC(=O)NC2=O)c1` (centres undefined), for which the ED50 in the data set on Rattus norvegicus [2] was more than 50 mg/kg. Also, the LD50 in [3] was more than 800 mg/kg.
In the data set listed under Rattus norvegicus [11], `O=C1NC(=O)C(c2ccccc2)(c2ccccc2)N1` [PHENYTOIN] gave a Duration of action of 4 h. Moreover, the LD50 in data set [12] is more than 1000 mg/kg; in [13], 280 mg/kg; in data set [3] it was 100 mg/kg. In addition, in the data set with Mus musculus [14], the Tolerance result is “Active”. Moreover, the ED50 in the data set with Mus musculus [15] turned out to be 82 mg/kg; in the data set on Mus musculus [16], 50 mg/kg; in the data set on Mus musculus [7], 8.5 mg/kg; in the data set on Mus musculus [17], 135 mg/kg; in the data set on Rattus norvegicus [2], 9.6 mg/kg. Also, in the data set on Rattus norvegicus [18], the ED50 result was “inactive”.
Consider `CC1(Cc2ccc3ccccc3c2)NC(=O)NC1=O` (centres undefined), for which the 50% effective dose (ED50) in the data set with Rattus norvegicus [2] is more than 50 mg/kg.
For `O=C1NC(=O)C(c2ccccc2)(c2cccc(C(F)(F)F)c2)N1` (centres undefined), the ED50 in the data set with Rattus norvegicus [1] (ip) was more than 200 mg/kg; with Rattus norvegicus [2] it was more than 50 mg/kg. In [3], this compound showed an LD50 of more than 100 mg/kg.
On the same counts, the results for `O=C1NC(=O)/C(=C\c2cccc(Br)c2)N1` are more than 200 mg/kg, more than 50 mg/kg and more than 500 mg/kg.
`COc1ccc(CC2(C)NC(=O)NC2=O)cc1OC` (centres undefined): the ED50 with Rattus norvegicus [1] (ip) was more than 200 mg/kg; in the data set with Rattus norvegicus [2] it was more than 50 mg/kg. Moreover, the LD50 in [3] is more than 500 mg/kg.
The corresponding values for `CCOC(=O)CN1C(=O)NC(Cc2cccc(C(F)(F)F)c2)C1=O` (centres undefined) are more than 100 mg/kg, more than 50 mg/kg and 500 mg/kg.
The corresponding values for `CN1C(=O)NC(Cc2cccc(C(F)(F)F)c2)C1=O` (centres undefined) are more than 100 mg/kg, more than 50 mg/kg and 350 mg/kg.
`O=C1NC(=O)C(Cc2cccc(C(F)(F)F)c2)N1` (centres undefined): the ED50 in the data set with Mus musculus [19] is 17.5 mg/kg; in the data set with Rattus norvegicus [1], approximately 100 mg/kg; with Mus musculus [5] it was 65 mg/kg; with Mus musculus [15], 160 mg/kg; in the data set on Mus musculus [7], 70 mg/kg; in the data set with Rattus norvegicus [2] it was 23 mg/kg. The LD50 in data set [13] came to 410 mg/kg; in [3], 350 mg/kg. In the data set with Rattus norvegicus [20], this compound gave a Duration of action of 4 h.
